Data as given in PubChem BioAssay AID2445 (The Scripps Research Institute Molecular Screening Center, 2010).
About 200 (0.062%) of roughly 320,000 compounds were called active.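 Rule for the calls: active = activation above that plate's cutoff, the mean activation of tested compounds plus 3 SD (cut at about 6.6% in these data, passing the limit was not always enough); inactive = the rest.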 Shown is part of a subset that was picked to be rich in actives.

Target: Oxytocin receptor (Homo sapiens) (UniProt P30559)
Assay: human OXTR potentiators, primary screen, fluorescence, CHO-OTR cells, Fluo-8 calcium (AID 2445);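 note: 100% uses oxytocin at 75 nM as the full agonist control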
Conditions: Fluo-8 calcium fluorescence, potentiator mode, at 3 µM, hits give high values, 0% = oxytocin EC15, 100% = EC100
Summary of the method: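 test system = CHO-OTR cells, human receptor | compound = single-point 3.0 µM | schedule = 6 min compound pre-incubation at room temperature, 100 s kinetic read | signal = Fluo-8 no-wash calcium dye fluorescence, excitation 470-495 nm, emission 515-575 nm | repeats = single well per compound, singlicate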

Chain of Oxytocin receptor (Homo sapiens) (P30559 whole entry, looked up): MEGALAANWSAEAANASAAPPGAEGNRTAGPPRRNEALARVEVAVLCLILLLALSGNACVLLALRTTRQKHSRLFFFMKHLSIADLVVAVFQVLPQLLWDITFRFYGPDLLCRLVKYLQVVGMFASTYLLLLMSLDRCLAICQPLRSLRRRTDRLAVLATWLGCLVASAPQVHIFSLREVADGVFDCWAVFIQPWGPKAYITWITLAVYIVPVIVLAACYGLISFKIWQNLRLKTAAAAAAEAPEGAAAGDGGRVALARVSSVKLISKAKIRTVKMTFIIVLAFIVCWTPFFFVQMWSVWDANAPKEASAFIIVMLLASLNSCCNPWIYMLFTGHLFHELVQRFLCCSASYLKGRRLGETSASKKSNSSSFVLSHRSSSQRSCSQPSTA

activation, inactive:
CCCCCCSc1ccc([C@@H]2[C@@H]3C(=O)N(CC)C(=O)[C@@H]3[C@]3(C(=O)OC)CCCCN23)cc1OC -12.2%
CC(C)(CNC(=O)CNC(=O)C1CCCCC1)N1CCOCC1 -6.61%
O=C(C1CCN(C2CCN(Cc3cccc4c3OCO4)CC2)CC1)N1CCOCC1 -0.07%
COc1ccc(-c2nc3cnccn3c2NC2CCCCC2)cc1-c1cccc(Cl)c1 -2.33%
COc1ccc(CNc2cc(C)cc(C)c2)cc1OC -5.89%
CCS(=O)(=O)c1ccc2c(c1)N(S(=O)(=O)c1ccccc1)CC(C(=O)O)O2 (configuration not stated) -11.9%
O=C(Oc1ccc(-c2nnco2)cc1)c1ccc(F)c(S(=O)(=O)N2CCOCC2)c1 -5.86%
C[C@H](NC(=O)c1nc[nH]c1C(=O)N[C@@H](C)C(=O)OC(C)(C)C)C(=O)OC(C)(C)C -3.66%
Cc1cc(C)cc(N(CCC#N)C(=O)CN2C(=O)NC3(CCCC3)C2=O)c1 -5.16%
CC1CN(CC(=O)NC(C)c2ccccc2)CC(C)O1 (configuration not stated) -2.73%
COC(=O)c1ccc(C2CC(=O)Nc3cc(OC)c(OC)cc32)cc1 (configuration not stated) -2.55%
Cc1c(CN2CCC(CO)(CCOc3ccccc3)CC2)[nH]c2ccc(Cl)cc12 -15%
CS(=O)(=O)N(Cc1nc2sc3c(c2c(=O)[nH]1)CCCC3)C1CCCCC1 -9.15%
Cc1ccc(CS(=O)(=O)CCC(=O)NC2CC2)cc1 0.82%
COc1ccccc1CSc1ncc(-c2ccc([N+](=O)[O-])cc2)[nH]1 -15.7%
NS(=O)(=O)c1cc(C(=O)OCC(=O)NNC(=O)c2ccccc2)ccc1Cl -5.64%
O=C(Nc1ccc(F)cc1F)N1CCCN(CCOc2ccccc2)CC1 -5.95%
O=C(COC(=O)CCc1nc2ccccc2c(=O)[nH]1)Nc1ccc(N2CCOCC2)cc1 -2.47%
CC(C)CN(C(=O)CSc1ncnc2sccc12)C1CCS(=O)(=O)C1 (configuration not stated) -5.65%
COc1ccc(Cl)cc1NC(=O)CN(C)C(=O)CCCc1c[nH]c2ccccc12 -8.97%
O=C(COc1cc(Cl)c(Cl)cc1Cl)NC(=O)NC1CCCC1 2.91%
Cc1nc2cc(NCc3cccs3)ccc2n1C -14.8%
COc1ccccc1CNS(=O)(=O)CC12CCC(CC1=O)C2(C)C (configuration not stated) -12.6%
Cc1cc(NC(=O)CSc2nc(=O)cc(N)n2-c2ccc(F)cc2)no1 0.45%
CCC(=O)N1CCN=C1SCc1ccc(F)cc1 -4.47%
COc1cc(OC)c(C(=O)OC(C)C(=O)Nc2cc(C(F)(F)F)ccc2Cl)cc1OC (configuration not stated) -8.37%
CCOC(=O)C1=C(C)OC(N)=C(C#N)C1c1cncc(-c2ccc(F)cc2)c1 (configuration not stated) -4.76%
Cc1cccn2c(=O)nc(SCC(=O)NCc3ccccc3Cl)nc12 -9.43%
CC1(C)CC(=O)C=C(c2ccc3ncccc3c2)C1 -1.73%
CC(=O)N/C(=N/c1nc(C)cc(C)n1)Nc1ccc(F)cc1F 2.96%
Cc1cccc(NC(=O)Cn2c(=O)n(Cc3ccccc3)c(=O)c3c(C)c(C)sc32)c1 -5.82%
N#Cc1c(NC(=O)C2CCCO2)sc2c1CCCCC2 (configuration not stated) -9.34%
CCC(C)N(C(=O)COC(=O)C1C(C(=O)OC)=C(C)NC(C)=C1C(=O)OC)C1CCS(=O)(=O)C1 (configuration not stated) -7.92%
CSc1nnnn1-c1c(C)cc(C)cc1C -1.91%
c1ccc2c(-c3nn4nnnc4c4ccccc34)cccc2c1 -11%
CCCc1cc(=O)oc2cc(OCC(=O)Nc3ccc(CN4CCOCC4)cc3)c(Cl)cc12 2.03%
CCOC(=O)N1CCN(Cc2oc(CO)cc(=O)c2O)CC1 -9.68%
CCc1nn(CCCC(=O)NCc2ccc(C)cc2)c(=O)c2cc3occc3n12 -17.3%
O=S(=O)(NCCOc1cccc2cccnc12)c1ccc(F)cc1 -8.04%
CCCCCCCCCCCCN1[C@@H](CC(C)=O)c2cc(F)cc(F)c2S1(=O)=O 9.85%
CC1CCC2CCCCC2N1C(=O)c1cc([N+](=O)[O-])cc([N+](=O)[O-])c1 (configuration not stated) -6.56%
O=C(NCc1ccc(Cl)cc1)C(=O)NCC1CCCN1S(=O)(=O)c1cccs1 (configuration not stated) -5.47%
CC(Oc1ccc(F)cc1)C(=O)Nc1ccccc1C(=O)NC1CC1 (configuration not stated) 2.5%
O=C(CNC(=O)c1ccc2ccccc2c1)Nc1ncccc1O 1.14%
CC(C)=CCc1c(O)c(CC=C(C)C)c2occ(-c3ccc(O)cc3)c(=O)c2c1O -5.45%
CC(OC(=O)c1c(F)cccc1F)C(=O)NCCC1=CCCCC1 (configuration not stated) -1.25%
Cc1c(C)c2c(OCC(=O)N[C@@H](C(=O)O)c3ccccc3)cc3c(c2oc1=O)CCC(C)(C)O3 0.86%
CC(C)CCn1c(CN(C)Cc2ccccc2)nc2c1c(=O)n(C)c(=O)n2C -2.79%
Cc1c(-c2nn(C)c(=O)c3ccccc23)oc2ccc(F)cc2c1=O -8.96%
COc1ccccc1C(=O)NC(=S)Nc1ccccc1N1CCCCC1 -5.57%
CN(Cc1ccccc1Cl)C(=O)C1CCC(=O)N(CCc2cccc(F)c2)C1 (configuration not stated) 5.76%
O=C(NC1CCCCCCC1)c1cccs1 -9.53%
O=C1/C(=C/c2ccc3c(c2)OCO3)Oc2cc(OCC(=O)N3CC(O)C[C@H]3C(=O)O)ccc21 (some centres not stated) -2.05%
Cc1ccc(CNC(=O)CCN2C(=O)[C@@H]3Cc4ccccc4CN3C2=O)cc1 -7.86%
Cc1cccc(N2CCN(C(=O)CN(C)S(=O)(=O)c3ccc4c(c3)CCC(=O)N4)CC2)c1C -9.67%
Cc1ccc(N2C(=O)SC(N(CC(=O)O)c3ccc(C)cc3)C2=O)cc1 (configuration not stated) -15.1%
Cc1ccccc1Cn1c2ccccc2c2cnn(CC(=O)NCc3ccco3)c(=O)c21 1.81%
Cc1ccc(-c2nnc(-n3nnc4ccccc43)c3ccccc23)cc1 -11.2%
O=C(NCc1ccccc1)C1CCN(C(=O)Cc2ccccc2)CC1 -0.95%
CCC(C)[C@H](NC(=O)N1c2ccccc2NC(=O)[C@@H]1C(C)C)C(=O)N[C@@H](Cc1ccccc1)C(=O)O (some centres not stated) -4.93%
O=C(COC(=O)Cn1cnc2ccccc21)Nc1cccc2c1C(=O)c1ccccc1C2=O -2.58%
COc1ccc(N(C(=O)c2snc(C(N)=O)c2N)C(C(=O)NC2CCCC2)c2ccc(C)o2)c(OC)c1 (configuration not stated) -3.04%
Cc1ccc2c(c1)C(O)(CC(=O)c1cccc(-n3cccc3)c1)C(=O)N2 (configuration not stated) -5.12%
OC(COc1ccc(F)cc1Cl)CN1CCc2ccccc2C1 (configuration not stated) -6.27%
O=C(Nn1cc(C(=O)N2CCN(c3ccccc3F)CC2)c2ccccc2c1=O)c1cnccn1 -16.9%
Cc1ccc(Cl)cc1NC(=O)CN1CCN(S(=O)(=O)N2CCOCC2)CC1 -9.03%
CCOc1ccc(CNC(=O)CCC(=O)N2CCSc3ccccc32)cc1 -5.95%
CC(C)N1C(=S)SC(C)(C)C1n1oc(=O)n(-c2ccc(Cl)c(Cl)c2)c1=O (configuration not stated) -15.1%
Cc1cc(C)cc(N(CC(=O)NC2CCCC2)C(=O)CCC(=O)Nc2cc(C)on2)c1 -12.7%
CCCOc1ccccc1C1CC(=O)Nc2cc3c(cc21)OCO3 (configuration not stated) -15.5%
CCc1ccnc(NS(=O)(=O)c2ccc3c(c2)OCCO3)c1 -3.79%
CC(C)Cn1c(CN(Cc2ccccc2)Cc2ccccc2)nc2c1c(=O)n(C)c(=O)n2C -4.31%
O=C1CC(c2c(F)cccc2Cl)C(n2cncn2)C(O)=C1C1NCCc2ccccc21 (configuration not stated) 2.91%
Cc1ccc(CNC(=O)C2CCCN2S(=O)(=O)c2ccc3c(c2)C(C)(C)C(=O)N3C)cc1 (configuration not stated) -1.94%
O=C(Nc1ccc2c(c1)OCO2)C1CC(c2c(F)cccc2Cl)=NO1 (configuration not stated) -1.98%
CCOC(=O)C1=C(N)N2C(=O)C(C)SC2=C(C(=O)OCC)C1c1cc(OC)c(OC)c(OC)c1 (configuration not stated) 3.06%
O=C(NCCc1ccccn1)c1cc(C(=O)C2CCCCC2)c[nH]1 -8.37%
O=C(O)c1ccc2c(=O)n3c(nc2c1)/C(=C/c1ccc(OC(F)F)cc1OC(F)F)CC3 1.58%
O=C(Nc1ccc(F)cc1)C1CCN(C(=O)c2ccc([N+](=O)[O-])cc2)CC1 -7.48%
Cc1ccc(NC(=O)COc2coc(CN3CCc4ccccc4C3)cc2=O)cc1Cl -8.11%
COc1cc(/C=C2\SC(=O)NC2=O)ccc1OCc1ccc(Cl)nc1 -15.2%
OC(c1ccc(Cl)cc1)C(CN1CCOCC1)c1ccccc1 (configuration not stated) -9.47%
CSc1ncccc1C(=O)OCc1ccc(Br)cc1 -14.7%
CN1CCN(c2ccc(CNS(=O)(=O)c3cccc(F)c3)cc2)CC1 -0.68%
CCOc1cc(C2/C(=C(/O)c3ccc(S(=O)(=O)N4CCCCC4)cc3)C(=O)C(=O)N2CCOC)ccc1O (configuration not stated) -8.45%
Cc1ccc(N/N=C2\COC(C)(C)CC2=O)cc1 -4.26%
COc1cccc(NC(=O)CSc2nnc(Cc3ccc(OC)c(OC)c3)o2)c1 -7.75%
Cc1ccc(N2C(=O)CN=C2Nc2nc(C)cc(C)n2)cc1 -1.27%

activation, active:
CCCCNc1c(-c2ccc(OC)c(Sc3ccc(OC)cc3)c2)nc2ccc(Cl)cn12 13.1%
COc1cc2c(cc1OC)C(c1ccc(C)o1)CC(=O)N2 (configuration not stated) 6.71%
Cc1ccc(OCC(O)CN2CCN(CC(O)COc3ccc(C)cc3Cl)CC2)c(Cl)c1 (configuration not stated) 12.6%
O=C(NC(=S)Nc1ccccc1N1CCCCC1)c1ccc(F)cc1 25.2%
